Experimental findings from ChEMBL document CHEMBL4422650, “Design and synthesis of biotinylated cardiac glycosides for probing Nur77 protein inducting pathway” (Bioorg Med Chem Lett, 2019) are described below.

Activity calls are given as the source filed them. The rule behind the calls is not given here. A value given as a limit tells only on which side of the number the result lay.

The nature of data set [1]: Cytotoxicity against human NIH-H460 cells assessed as cell viability at 50 nM after 48 hrs by MTT assay relative to control. Background: Tetrazolium assays rely on reduction of a dye to a coloured formazan, in cell work by metabolically active cells.
The species named for a further data set is Homo sapiens. As to the kind of experiment: Induction of Nur77 expression in human NIH-H460 cells AT 20 nM after 3 hrs by Western blot analysis. Type of data set: functional, cell-based. A digest of the protocol:
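NIH-H460 cancer cells were exposed to probes at 20 nM for 3 h. Nur77 protein was detected by western blotting with an anti-Nur77 antibody. DMSO served as the blank, and the underivatized biotin linker hydrazides were the negative controls.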
For orientation: A western blot detects proteins with antibodies after separation by electrophoresis.

Data set [2] concerns the target Streptavidin (Streptomyces avidinii) (UniProt P22629). The data set is described as follows: Binding affinity to Streptomyces avidinii streptavidin at 1 mM after 2 hrs by HABA dye-based UV-vis spectroscopic analysis.

Streptavidin (Streptomyces avidinii), sequence (P22629 whole entry): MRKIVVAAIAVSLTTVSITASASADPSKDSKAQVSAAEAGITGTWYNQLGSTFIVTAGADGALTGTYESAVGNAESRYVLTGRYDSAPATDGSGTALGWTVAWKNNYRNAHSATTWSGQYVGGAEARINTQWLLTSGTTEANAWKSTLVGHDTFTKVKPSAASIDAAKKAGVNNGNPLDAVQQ

In the case of `C[C@H]1O[C@@H](O[C@H]2CC[C@]3(/C=N/NC(=O)COCCOCCOCCNC(=O)CCCC[C@@H]4SC[C@@H]5NC(=O)N[C@@H]54)[C@H]4C[C@@H](O)[C@]5(C)[C@@H](C6=CC(=O)OC6)CC[C@]5(O)[C@@H]4CC[C@]3(O)C2)[C@H](O)[C@H](O)[C@H]1O`, the viability at 48 h, 0.05 µM in data set [1] is greater than 90%. The result in the data set listed under Homo sapiens was Active.
Take `C[C@@H]1O[C@@H](O[C@H]2CC[C@]3(C=O)[C@H]4C[C@@H](O)[C@]5(C)[C@@H](C6=CC(=O)OC6)CC[C@]5(O)[C@@H]4CC[C@]3(O)C2)[C@H](O)[C@H](O)[C@H]1O`: the outcome in the data set filed under Homo sapiens was Active.
Take `C[C@@H]1O[C@@H](O[C@H]2CC[C@]3(/C=N/NC(=O)COCCOCCNC(=O)CCCC[C@@H]4SC[C@@H]5NC(=O)N[C@@H]54)[C@H]4C[C@@H](O)[C@]5(C)[C@@H](C6=CC(=O)OC6)CC[C@]5(O)[C@@H]4CC[C@]3(O)C2)[C@H](O)[C@H](O)[C@H]1O`: in data set [1], the viability at 48 h, 0.05 µM is greater than 90%. Moreover, in the data set listed under Homo sapiens, the result was Active.
Taken in the same sequence, the figures for `C[C@@H]1O[C@@H](O[C@H]2CC[C@]3(/C=N/NC(=O)COCCOCCOCCNC(=O)CCCC[C@@H]4SC[C@@H]5NC(=O)N[C@@H]54)[C@H]4C[C@@H](O)[C@]5(C)[C@@H](C6=CC(=O)OC6)CC[C@]5(O)[C@@H]4CC[C@]3(O)C2)[C@H](O)[C@H](O)[C@H]1O` were greater than 90% and “Active”.
For the compound `C[C@H]1O[C@@H](O[C@H]2CC[C@]3(/C=N/NC(=O)CCCCCCCNC(=O)CCCC[C@@H]4SC[C@@H]5NC(=O)N[C@@H]54)[C@H]4C[C@@H](O)[C@]5(C)[C@@H](C6=CC(=O)OC6)CC[C@]5(O)[C@@H]4CC[C@]3(O)C2)[C@H](O)[C@H](O)[C@H]1O`, the result (in data set [2]; in the data set filed under Homo sapiens) was Active. Besides, the viability at 48 h, 0.05 µM in data set [1] was greater than 90%.
Consider `C[C@H]1O[C@@H](O[C@H]2CC[C@]3(C=O)[C@H]4C[C@@H](O)[C@]5(C)[C@@H](C6=CC(=O)OC6)CC[C@]5(O)[C@@H]4CC[C@]3(O)C2)[C@H](O)[C@H](O)[C@H]1O`, for which the outcome in the data set listed under Homo sapiens was Active.
Take `C[C@H]1O[C@@H](O[C@H]2CC[C@]3(/C=N/NC(=O)CCCNC(=O)CCCC[C@@H]4SC[C@@H]5NC(=O)N[C@@H]54)[C@H]4C[C@@H](O)[C@]5(C)[C@@H](C6=CC(=O)OC6)CC[C@]5(O)[C@@H]4CC[C@]3(O)C2)[C@H](O)[C@H](O)[C@H]1O`: the viability at 48 h, 0.05 µM in data set [1] is greater than 90%. Also, the result in the data set listed under Homo sapiens was Active.
As for `C[C@H]1O[C@@H](O[C@H]2CC[C@]3(/C=N/NC(=O)COCCOCCNC(=O)CCCC[C@@H]4SC[C@@H]5NC(=O)N[C@@H]54)[C@H]4C[C@@H](O)[C@]5(C)[C@@H](C6=CC(=O)OC6)CC[C@]5(O)[C@@H]4CC[C@]3(O)C2)[C@H](O)[C@H](O)[C@H]1O`, in data set [1], the viability at 48 h, 0.05 µM is greater than 90%. Besides, in the data set filed under Homo sapiens, the outcome was Active.
Taken in the same sequence, the figures for `C[C@@H]1O[C@@H](O[C@H]2CC[C@]3(/C=N/NC(=O)CCCC[C@@H]4SC[C@@H]5NC(=O)N[C@@H]54)[C@H]4C[C@@H](O)[C@]5(C)[C@@H](C6=CC(=O)OC6)CC[C@]5(O)[C@@H]4CC[C@]3(O)C2)[C@H](O)[C@H](O)[C@H]1O` were greater than 90% and “Active”.
In the case of `NNC(=O)CCCCCNC(=O)CCCC[C@@H]1SC[C@@H]2NC(=O)N[C@@H]21`, the viability at 48 h, 0.05 µM in data set [1] is greater than 90%.
Consider `C[C@@H]1O[C@@H](O[C@H]2CC[C@]3(/C=N/NC(=O)CCCNC(=O)CCCC[C@@H]4SC[C@@H]5NC(=O)N[C@@H]54)[C@H]4C[C@@H](O)[C@]5(C)[C@@H](C6=CC(=O)OC6)CC[C@]5(O)[C@@H]4CC[C@]3(O)C2)[C@H](O)[C@H](O)[C@H]1O`, for which, in data set [1], the viability at 48 h, 0.05 µM is greater than 90%. The result in the data set filed under Homo sapiens was Active.
For `C[C@@H]1O[C@@H](O[C@H]2CC[C@]3(/C=N/NC(=O)CCCCCCCNC(=O)CCCC[C@@H]4SC[C@@H]5NC(=O)N[C@@H]54)[C@H]4C[C@@H](O)[C@]5(C)[C@@H](C6=CC(=O)OC6)CC[C@]5(O)[C@@H]4CC[C@]3(O)C2)[C@H](O)[C@H](O)[C@H]1O`, in that order: greater than 90% and “Active”.
For `C[C@H]1O[C@@H](O[C@H]2CC[C@]3(/C=N/NC(=O)CCCC[C@@H]4SC[C@@H]5NC(=O)N[C@@H]54)[C@H]4C[C@@H](O)[C@]5(C)[C@@H](C6=CC(=O)OC6)CC[C@]5(O)[C@@H]4CC[C@]3(O)C2)[C@H](O)[C@H](O)[C@H]1O`, the viability at 48 h, 0.05 µM in data set [1] is greater than 90%.
Regarding `C[C@H]1O[C@@H](O[C@H]2CC[C@]3(/C=N/NC(=O)CNC(=O)CCCC[C@@H]4SC[C@@H]5NC(=O)N[C@@H]54)[C@H]4C[C@@H](O)[C@]5(C)[C@@H](C6=CC(=O)OC6)CC[C@]5(O)[C@@H]4CC[C@]3(O)C2)[C@H](O)[C@H](O)[C@H]1O`, the viability at 48 h, 0.05 µM in data set [1] was greater than 90%. Also, the result in the data set filed under Homo sapiens was Active.
For the compound `C[C@@H]1O[C@@H](O[C@H]2CC[C@]3(/C=N/NC(=O)COCCNC(=O)CCCC[C@@H]4SC[C@@H]5NC(=O)N[C@@H]54)[C@H]4C[C@@H](O)[C@]5(C)[C@@H](C6=CC(=O)OC6)CC[C@]5(O)[C@@H]4CC[C@]3(O)C2)[C@H](O)[C@H](O)[C@H]1O`, the viability at 48 h, 0.05 µM in data set [1] was greater than 90%.
As to `C[C@H]1O[C@@H](O[C@H]2CC[C@]3(/C=N/NC(=O)CCCCCNC(=O)CCCC[C@@H]4SC[C@@H]5NC(=O)N[C@@H]54)[C@H]4C[C@@H](O)[C@]5(C)[C@@H](C6=CC(=O)OC6)CC[C@]5(O)[C@@H]4CC[C@]3(O)C2)[C@H](O)[C@H](O)[C@H]1O`, in data set [1], the viability at 48 h, 0.05 µM was greater than 90%. The result in the data set listed under Homo sapiens was Active.
For `C[C@@H]1O[C@@H](O[C@H]2CC[C@]3(/C=N/NC(=O)CCCCCNC(=O)CCCC[C@@H]4SC[C@@H]5NC(=O)N[C@@H]54)[C@H]4C[C@@H](O)[C@]5(C)[C@@H](C6=CC(=O)OC6)CC[C@]5(O)[C@@H]4CC[C@]3(O)C2)[C@H](O)[C@H](O)[C@H]1O`, the result (in data set [2]; in the data set listed under Homo sapiens) was Active. Moreover, the viability at 48 h, 0.05 µM in data set [1] is greater than 90%.
Consider `C[C@H]1O[C@@H](O[C@H]2CC[C@]3(/C=N/NC(=O)COCCNC(=O)CCCC[C@@H]4SC[C@@H]5NC(=O)N[C@@H]54)[C@H]4C[C@@H](O)[C@]5(C)[C@@H](C6=CC(=O)OC6)CC[C@]5(O)[C@@H]4CC[C@]3(O)C2)[C@H](O)[C@H](O)[C@H]1O`, for which, in data set [1], the viability at 48 h, 0.05 µM is greater than 90%. Also, in the data set filed under Homo sapiens, the result was Active.
Taken in the same sequence, the figures for `C[C@@H]1O[C@@H](O[C@H]2CC[C@]3(/C=N/NC(=O)CNC(=O)CCCC[C@@H]4SC[C@@H]5NC(=O)N[C@@H]54)[C@H]4C[C@@H](O)[C@]5(C)[C@@H](C6=CC(=O)OC6)CC[C@]5(O)[C@@H]4CC[C@]3(O)C2)[C@H](O)[C@H](O)[C@H]1O` were greater than 90% and “Active”.
As for `NNC(=O)COCCOCCNC(=O)CCCC[C@@H]1SC[C@@H]2NC(=O)N[C@@H]21`, the viability at 48 h, 0.05 µM in data set [1] is greater than 90%.

By viability is commonly meant a per cent measure of how many cells are alive, often set against a control.
